# High-throughput results (PubChem)
# Compounds with a hit are over-represented: about 3.8% of the library has one in this group of screens.
# XiGFP reactiv: activators of inactive X chromosome reactivation, primary screen, imaging, XiGFP fibroblasts, GFP high-content imaging, set 2; XiGFP mouse fibroblasts, % GFP-positive cells imaging, 3 d; cells co-treated with 5-aza-dC sensitizer; scaled so ellipticine positive control = 100%; activation, % at 7.58 µM; actives 0.055% (n = 360,000);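 active = mean normalized replicate activation at least 10% and every replicate at or above 10%; inconclusive = only one of the two criteria met; inactive = mean below 10% and not all replicates reach 10%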
#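 Material: XiGFP fibroblasts, SV40-immortalized; Buffer or medium: DMEM containing 5-aza-dC; Compound dosing: single point; Times: 3 days compound exposure.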
# FGF22 binding: binders of human FGF22 protein, primary screen, FGF22 synaptogenesis inhibitor project, biophysical, thermal shift, single point. Fibroblast growth factor 22 (Homo sapiens), Q9HCT0. recombinant FGF22 thermal shift, SYPRO orange fluorescence; percent of sucrose octasulfate shift, DMSO zero. activity (Tm shift, normalised), % at 9.99 µM. actives 1.5% (n = 340,000);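 active = mean Tm shift, scaled 0 neutral to 100 positive control, at about 1.3% or above, every replicate too, limit read from the data; inconclusive = no clear call, values can overlap the other calls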
# Target sequence (Q9HCT0 whole entry, looked up): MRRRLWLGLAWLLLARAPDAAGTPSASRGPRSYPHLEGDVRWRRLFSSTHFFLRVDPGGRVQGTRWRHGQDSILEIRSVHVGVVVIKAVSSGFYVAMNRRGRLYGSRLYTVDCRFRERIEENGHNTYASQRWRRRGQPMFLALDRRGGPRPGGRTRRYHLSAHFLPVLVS
# SIRT5 inh: SIRT5 desuccinylase inhibitors, primary screen, biochemical, fluorescence imaging, single point, set 5; NAD-dependent protein deacylase sirtuin-5, mitochondrial (Homo sapiens), Q9NXA8; Purified SirT5, succinyl-peptide AMC, trypsin-coupled fluorescence; inhibition, % at 15 µM; actives 1.1% (n = 330,000); in the data active = inhibition above about 15%; inconclusive = no clear call, values can overlap the other calls
# Target sequence (Q9NXA8 whole entry, looked up): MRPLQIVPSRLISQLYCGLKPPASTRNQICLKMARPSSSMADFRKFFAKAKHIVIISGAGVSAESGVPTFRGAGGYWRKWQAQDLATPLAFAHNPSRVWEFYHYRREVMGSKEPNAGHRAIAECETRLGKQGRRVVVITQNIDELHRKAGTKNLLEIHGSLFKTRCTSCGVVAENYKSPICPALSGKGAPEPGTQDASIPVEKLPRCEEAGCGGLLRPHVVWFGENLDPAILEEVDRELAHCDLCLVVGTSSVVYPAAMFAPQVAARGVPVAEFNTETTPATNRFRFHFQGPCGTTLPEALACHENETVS
# FN deposit inh: inhibitors of fibronectin matrix deposition, primary screen, AH1F cells, Alexa488-fibronectin fluorescence, plate reader; actives 0.086% (n = 350,000); inhibition, % at 12.6 µM; AH1F fibroblasts, overnight;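 active = mean inhibition across replicates of 30% or more, regardless of how many single replicates reach that level; inconclusive = mean under 30% yet at least half of replicates reach 30%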
#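 Assay system: AH1F fibroblasts / Quantity: 10000 cells per well / Medium: DMEM plus 2% serum, read in PBS / Reagent: labelled fibronectin 24 nM / Dosing: single dose, pinned / Times: 1 h cell attachment, overnight exposure to compound and label / Signal: fluorescence, ex 485 nm, em 525 nm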
# ARNT TACC3 PPI: disruptors of ARNT/TACC3 protein interaction, primary screen, biochemical, AlphaScreen, single concentration | Transforming acidic coiled-coil-containing protein 3 (Homo sapiens), Q9Y6A5 | AlphaScreen His-ARNT PAS-B/GST-TACC3 binding, luminescence; TACC3 fragment carries E629A point mutation | inhibition, % at 9.99 µM | actives 0.66% (n = 390,000) | AID 623870, 2012;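 active = mean inhibition of replicates at least 50% and at least half of replicates each reaching 50%; inconclusive = half or more replicates reach 50% but mean below 50%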
# DENV2 CPE: inhibitors of DENV2 cytopathic effect, primary screen, cell-based, plate reader, single concentration. actives 1.7% (n = 350,000). AID 651640, 2012. CPE inhibition, % at 9.99 µM. DENV2-infected cells, cytopathic effect rescue; in the data active = CPE inhibition above about 20%, passing the limit was not always enough; inconclusive = no clear call, values can overlap the other calls; tested in BHK-21 cells
# Hits are given with their value; . = inactive; ? = inconclusive; / = not tested or not shown; ! = a repeat was not active.
SMILES,XiGFP reactiv,FGF22 binding,SIRT5 inh,FN deposit inh,ARNT TACC3 PPI,DENV2 CPE
CCCN(C)C[C@@H]1OCCCC[C@H](C)Oc2ccc(NC(=O)C3CCCCC3)cc2C(=O)N([C@H](C)CO)C[C@@H]1C,.,/,/,/,/,/
CC(C)CNC(=O)CN1C(=O)NC(Cc2c[nH]c3ccccc23)C1=O (configuration not stated),.,43.1,.,.,.,.
CC(C)Nc1nc(-c2ccccc2)nnc1-c1ccccc1,.,.,.,.,.,.
Cc1ccccc1-c1ccc([C@@H]2[C@@H](CO)N3CCCCN(CC4CC4)C[C@H]23)cc1,.,.,.,/,.,52
C[C@@H]1CN([C@H](C)CO)S(=O)(=O)c2ccc(-c3cccnc3)cc2O[C@@H]1CN(C)C(=O)NC1CCCCC1,.,.,.,.,.,.
C[C@@H]1CCCCO[C@H](CN(C)C(=O)Nc2ccc3c(c2)OCO3)[C@@H](C)CN([C@H](C)CO)C(=O)c2cc(NS(=O)(=O)c3ccc(Cl)cc3)ccc2O1,.,.,.,.,.,25
O=C(O)c1ccc(N/N=C/c2ccc(-c3ccccc3)cc2)cc1,.,.,.,.,.,.
CC(C)c1ccc(/C=N/Nc2ccc(C(=O)O)cc2)cc1,.,44.1,.,.,.,.
C[C@@H](O)C#Cc1ccc([C@@H]2[C@@H](CO)N3CCCCN(C(=O)c4cccc(F)c4)C[C@@H]23)cc1,.,.,.,/,.,.
C/C(=N/NC(=O)CCC(=O)Nc1cccc(Cl)c1)c1ccc(C)cc1,.,.,/,.,.,28
CO[C@H]1CN(C)C(=O)c2cc(NC(=O)Nc3cc(Cl)cc(Cl)c3)ccc2OC[C@H](C)NC[C@H]1C,.,/,.,32!,/,/
Cc1ccc(C(=O)Nc2c(C)n(C)n(-c3ccccc3)c2=O)cc1,.,43.9,.,.,.,.
CN1CCN(C(=O)c2cc3c(c(-c4cccc(-c5ccc(C#N)cc5)c4)n2)[C@H](CCO)N([S@@](=O)C(C)(C)C)C3)CC1,.,.,.,.,.,.
Cc1ccc(C(=O)O/N=C(\N)c2ccccn2)cc1,.,.,.,.,/,29
CN(C)c1ccc(CNCC2CCCO2)cc1 (configuration not stated),.,.,.,.,.,.
C[C@@H]1CN([C@H](C)CO)S(=O)(=O)c2ccc(C3=CCCC3)cc2O[C@@H]1CN(C)C(=O)CC1CC1,.,.,.,/,.,.
CN(C)c1ccc(C=c2c3cc(O)ccc3n3c2cc(-c2ccccc2)[n+]3C)cc1,.,.,.,.,60,.
CO[C@H]1CN(C)C(=O)c2cc(NC(=O)Nc3c(C)noc3C)ccc2OC[C@H](C)N(C)C[C@@H]1C,.,.,.,.,.,.
CCC1(c2ccc(F)cc2)NC(=O)N(CC(=O)Nc2cc(S(=O)(=O)N(C)C)ccc2Cl)C1=O (configuration not stated),.,43.8,.,.,.,.
CC(C)NC(=O)N[C@@H]1C=C[C@@H](CC(=O)NCc2ccc(Oc3ccccc3)cc2)O[C@H]1CO,.,.,.,.,.,.
CN(C)/C=C/C(=O)c1ccc(Cl)s1,.,44.7,.,.,.,.
O=C(NC1CCCC1)C(c1cccnc1)N(CCc1ccccc1)C(=O)c1ccco1 (configuration not stated),.,.,.,.,.,.
Cc1ccc(-c2nnc3n2CCCCC3)cc1,/,/,/,/,.,/
Cc1ccc(S(=O)(=O)Nc2ccc3c(c2)C(=O)N(C)[C@@H]2CC[C@H](CC(=O)NCCc4ccncc4)O[C@@H]2CO3)cc1,.,.,.,.,.,.
COc1ccc(C(=O)NC(=S)Nc2ccc(Cc3ccncc3)cc2)cc1,.,44,.,/,.,.
CCN(CC)C(=O)[C@H]1C[C@H](CC(=O)NC(C)(C)C)C(=O)N2CCc3c([nH]c4cc(CCC(=O)N(C)C)ccc34)[C@]12C,.,.,31,.,.,.
Cc1cc(C)cc(OCC(=O)NNC(=O)c2ccccn2)c1,.,.,.,.,68.1,.
CCOC(=O)c1cc2c(=Cc3ccc(N(C)C)cc3)c3ccccc3n2[n+]1C,.,.,.,.,/,35
CO[C@H]1CN(C)C(=O)c2ccc(NS(=O)(=O)c3ccccc3)cc2OC[C@@H](C)NC[C@H]1C,.,.,.,.,.,.
C[C@@H]1CCCCO[C@@H](CN(C)C(=O)Nc2ccc(C(F)(F)F)cc2)[C@@H](C)CN([C@H](C)CO)C(=O)c2cc(NS(=O)(=O)c3ccc(Cl)cc3)ccc2O1,.,.,.,.,.,.
